Data from ChEMBL document CHEMBL3352209, “Chroman-4-one- and chromone-based sirtuin 2 inhibitors with antiproliferative properties in cancer cells” (J Med Chem, 2014).
Calls of active or inactive are those of the source. The rule behind the calls is not given here.

Experiments:
[1] = molecular target: T1, NAD-dependent protein deacetylase sirtuin-2 (Homo sapiens) (UniProt Q8IXJ6); experiment: Inhibition of recombinant GST-tagged sirtuin-2 (unknown origin) using KI179 as substrate at 200 uM after 1 hr by fluorescence assay
T1 sequence (whole entry): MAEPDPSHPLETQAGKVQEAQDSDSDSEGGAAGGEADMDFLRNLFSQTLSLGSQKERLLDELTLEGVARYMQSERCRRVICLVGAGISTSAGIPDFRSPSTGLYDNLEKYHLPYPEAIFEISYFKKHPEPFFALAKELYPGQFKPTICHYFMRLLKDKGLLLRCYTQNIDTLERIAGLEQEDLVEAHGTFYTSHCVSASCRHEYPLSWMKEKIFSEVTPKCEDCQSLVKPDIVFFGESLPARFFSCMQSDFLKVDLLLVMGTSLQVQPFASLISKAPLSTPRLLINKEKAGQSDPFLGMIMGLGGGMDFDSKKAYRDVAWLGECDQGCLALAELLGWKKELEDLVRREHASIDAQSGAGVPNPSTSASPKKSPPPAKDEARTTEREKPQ
Summary of the method: (§1)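 Recombinant GST-SIRT2 with Fluor de Lys KI179 acetyl-peptide at 0.7 Km (Km 198 μM) and NAD+ at 0.9 Km in HDAC buffer with 1 mg/mL BSA. Compound in DMSO (5% v/v) preincubated 5 min at room temperature, enzyme added, 1 h at 37 °C; developer plus 2 mM nicotinamide 45 min at 37 °C; fluorescence ex 370/em 460 nm. Single-point inhibition at 200 μM, n = 3; IC50 with 95% CI where inhibition >80%.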

[2] = molecular target: T1, NAD-dependent protein deacetylase sirtuin-2 (Homo sapiens); experiment: Inhibition of sirtuin-2 (unknown origin) by SIRTainty assay in presence of NAD+; details: concentration not given here
Summary of the method: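 SIRT2 run in the SIRTainty kit, which uses nicotinamidase to detect nicotinamide released from NAD+, with and without NAD+. Fluorescence ex 405/em 460 nm, given as percent inhibition of the NAD+-dependent signal.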

[3] = molecular target: T2, NAD-dependent protein deacetylase sirtuin-2 (Homo sapiens, UniProt Q8IXJ6); experiment: Inhibition of recombinant GST-tagged sirtuin-2 (unknown origin) using KI179 as substrate after 1 hr by fluorescence assay; summary of the method: as §1
T2 sequence (Q8IXJ6 whole entry): T1 sequence (whole entry)

MCF7 [4] = experiment: Induction of apoptosis in human MCF7 cells at 50 uM after 18 hrs by propidium iodide staining-based flow cytometry; format: functional, cell-based
A549 [5] = experiment: Antiproliferative activity against human A549 cells at >=50 uM after 48 hrs by sulforhodamine B assay; format: functional, cell-based
MCF7 [6] = experiment: Cell cycle arrest in human MCF7 cells assessed as accumulation at G1/G0 phase at 50 uM after 18 hrs by propidium iodide staining-based flow cytometry; format: functional
Summary of the method: (§2)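 A549 or MCF-7 cells seeded 0.6 × 10⁶/well 6 h before exposure to compound or 0.5% DMSO vehicle for 18 h. DNA content measured by propidium iodide staining and flow cytometry, giving percent of cells in G1/G0, S and G2/M; mean ± SEM of two to four independent experiments; one-way ANOVA with Tukey test.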

MCF7 [7] = experiment: Cytotoxicity against human MCF7 cells at 100 uM after 18 hrs; format: cell-based; details: mcf7, 18 h
A549 [8] = experiment: Antiproliferative activity against human A549 cells at 1 to 100 uM after 48 hrs by sulforhodamine B assay; format: functional, cell-based
Summary of the method: (§3)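 A549 and MCF-7 cells (DMEM, 10% FCS, penicillin/streptomycin, 37 °C, 5% CO2) seeded 3000 cells/well 24 h before dosing; 0–100 μM compound or 0.5% DMSO vehicle for 48 h (A549) or 72 h (MCF-7). Growth read by sulforhodamine B staining; mean ± SEM of two to three independent experiments; ANOVA with Tukey test.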

[9] = molecular target: T1, NAD-dependent protein deacetylase sirtuin-2 (Homo sapiens); experiment: Inhibition of SIRT2 in human MCF7 cells assessed as alpha-tubulin acetylation after 6 to 18 hrs by Western blotting analysis; format: cell-based
Summary of the method: (§4)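 MCF-7 cells seeded 10⁵/well, dosed 24 h later with compound plus 40 nM Trichostatin A, or 0.5% DMSO, for 6 or 18 h. Lysates separated by SDS-PAGE and blotted with acetylated α-tubulin and total α-tubulin mouse monoclonals, HRP anti-mouse and ECL detection; mean ± SEM of three independent experiments.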

MCF7 [10] = experiment: Antiproliferative activity against human MCF7 cells at 1 to 100 uM after 72 hrs by sulforhodamine B assay; format: functional, cell-based; summary of the method: as §3
A549 [11] = experiment: Antiproliferative activity against human A549 cells at 10 uM after 48 hrs by sulforhodamine B assay; format: functional, cell-based
A549 [12] = experiment: Induction of apoptosis in human A549 cells at 50 uM after 18 hrs by propidium iodide staining-based flow cytometry; format: functional, cell-based
MCF7 [13] = experiment: Antiproliferative activity against human MCF7 cells at 10 uM after 72 hrs by sulforhodamine B assay
MCF7 [14] = experiment: Antiproliferative activity against human MCF7 cells at >=50 uM after 48 hrs by sulforhodamine B assay; format: functional, cell-based
A549 [15] = experiment: Cell cycle arrest in human A549 cells assessed as accumulation at G1/G0 phase at 50 uM after 18 hrs by propidium iodide staining-based flow cytometry; format: functional; summary of the method: as §2
[16] = molecular target: T1, NAD-dependent protein deacetylase sirtuin-2 (Homo sapiens); details: MCF7, 25 to 100 uM
A549 [17] = experiment: Induction of apoptosis in human A549 cells at 100 uM after 18 hrs by propidium iodide staining-based flow cytometry; format: functional, cell-based
A549 [18] = experiment: Cell cycle arrest in human A549 cells assessed as accumulation at G1/G0 phase at 100 uM after 18 hrs by propidium iodide staining-based flow cytometry; format: functional; summary of the method: as §2
MCF7 [19] = experiment: Induction of apoptosis in human MCF7 cells at 100 uM after 18 hrs by propidium iodide staining-based flow cytometry; format: functional, cell-based
MCF7 [20] = experiment: Cell cycle arrest in human MCF7 cells assessed as accumulation at G1/G0 phase at 100 uM after 18 hrs by propidium iodide staining-based flow cytometry; format: functional; summary of the method: as §2
[21] = molecular target: T1, NAD-dependent protein deacetylase sirtuin-2 (Homo sapiens); experiment: Inhibition of SIRT2 in human MCF7 cells assessed as alpha-tubulin acetylation at 50 to 100 uM after 18 hrs by Western blotting analysis; format: cell-based; summary of the method: as §4
A549 [22] = experiment: Cell cycle arrest in human A549 cells assessed as reduction in G2 phase at 100 uM after 18 hrs by propidium iodide staining-based flow cytometry; format: functional; summary of the method: as §2

SMILES: O=C1CC(CCCCCO)Oc2c(Br)cc(Cl)cc21 (stereo unspecified)
- inhibition [1]: 67%

SMILES: N#Cc1c(CCc2ccccc2)oc2c(Br)cc(Cl)cc2c1=O
- inhibition [1]: 50%

SMILES: COCCOCC1CC(=O)c2cc(Cl)cc(Br)c2O1 (stereo unspecified)
- inhibition [1]: 33%

SMILES: O=C1CC(CCc2ccccn2)Oc2c(Br)cc(Cl)cc21 (stereo unspecified)
- inhibition [1]: 74%

SMILES: O=C1CC(CCCN2CCOCC2)Oc2c(Br)cc(Cl)cc21 (stereo unspecified)
- inhibition [2]: 17%

SMILES: CC(=O)Nc1c(CCc2ccccc2)oc2c(Br)cc(Cl)cc2c1=O
- IC50 [3]: 28.7 µM
- inhibition [1]: 81%

SMILES: CN(C)C(=O)CCCC1CC(=O)c2cc(Cl)cc(Br)c2O1 (stereo unspecified)
- inhibition [1]: 53%

SMILES: CC(C)NC(=O)CCCC1CC(=O)c2cc(Cl)cc(Br)c2O1 (stereo unspecified)
- inhibition [1]: 23%

SMILES: O=C1CC(CCc2cccnc2)Oc2c(Br)cc(Cl)cc21 (stereo unspecified)
- Activity (MCF7 [4]): inactive
- growth inhibition (GI) (A549 [5]): Active
- Activity (MCF7 [6]): Active
- Activity (MCF7 [7]): Toxic
- growth inhibition (GI) (A549 [8]): Active
- inhibition [9]: Dose-dependent effect
- growth inhibition (GI) (MCF7 [10]): Active
- IC50 [3]: 3.7 µM
- growth inhibition (GI) (A549 [11]): Active
- inhibition [1]: 86%
- Activity (A549 [12]): inactive
- growth inhibition (GI) (MCF7 [13]): Active
- growth inhibition (GI) (MCF7 [14]): Active
- Activity (A549 [15]): Active
- inhibition [16]: Active

SMILES: CCCCCC1CC(=O)c2cc(Br)ccc2O1 (stereo unspecified)
- inhibition [1]: 69%

SMILES: O=C1CC(CCc2ccc3ncccc3c2)Oc2c(Br)cc(Cl)cc21 (stereo unspecified)
- inhibition [1]: 56%

SMILES: Nc1c(CCc2ccccc2)oc2c(Br)cc(Cl)cc2c1=O
- inhibition [1]: 79%

SMILES: O=C(O)CCC1CC(=O)c2cc(Cl)cc(Br)c2O1 (stereo unspecified)
- inhibition [1]: 6.8%

SMILES: CNC(=O)CCCC1CC(=O)c2cc(Cl)cc(Br)c2O1 (stereo unspecified)
- inhibition [1]: 39%

SMILES: CNC(=O)CCC1CC(=O)c2cc(Cl)cc(Br)c2O1 (stereo unspecified)
- inhibition [1]: 0.2%

SMILES: O=C1CC(CCc2ccc3[nH]c(=O)ccc3c2)Oc2c(Br)cc(Cl)cc21 (stereo unspecified)
- inhibition [1]: 59%

SMILES: COC(=O)CCC1CC(=O)c2cc(Cl)cc(Br)c2O1 (stereo unspecified)
- IC50 [3]: 9.6 µM
- inhibition [1]: 80%

SMILES: O=C1CC(CCc2ccncc2)Oc2c(Br)cc(Cl)cc21 (stereo unspecified)
- inhibition [1]: 73%

SMILES: O=C(O)CCCC1CC(=O)c2cc(Cl)cc(Br)c2O1 (stereo unspecified)
- inhibition [1]: 7.6%

SMILES: O=C1CC(CCCCO)Oc2c(Br)cc(Cl)cc21 (stereo unspecified)
- inhibition [1]: 52%

SMILES: O=C(CCCC1CC(=O)c2cc(Cl)cc(Br)c2O1)NCc1ccccc1 (stereo unspecified)
- inhibition [1]: 39%

SMILES: O=C1CC(CCCO)Oc2c(Br)cc(Cl)cc21 (stereo unspecified)
- inhibition [1]: 18%

SMILES: O=C1CC(CCCN2CCCCC2)Oc2c(Br)cc(Cl)cc21 (stereo unspecified)
- inhibition [2]: 40%

SMILES: CCCCCC1CC(=O)c2cc(Br)cc(Cl)c2O1 (stereo unspecified)
- IC50 [3]: 1.8 µM
- inhibition [1]: 96%

SMILES: Cc1noc(CCCC2CC(=O)c3cc(Cl)cc(Br)c3O2)n1 (stereo unspecified)
- inhibition [1]: 49%

SMILES: COC(=O)CCCC1CC(=O)c2cc(Cl)cc(Br)c2O1 (stereo unspecified)
- IC50 [3]: 2 µM
- inhibition [1]: 90%

SMILES: N/C=C1\C(=O)c2cc(Cl)cc(Br)c2OC1CCc1ccccc1 (stereo unspecified)
- inhibition [1]: 76%

SMILES: Cc1noc(CCC2CC(=O)c3cc(Cl)cc(Br)c3O2)n1 (stereo unspecified)
- Activity (A549 [17]): inactive
- growth inhibition (GI) (A549 [8]): Active
- Activity (A549 [18]): Active
- Activity (MCF7 [19]): inactive
- inhibition [9]: Dose-dependent effect
- growth inhibition (GI) (MCF7 [10]): Active
- IC50 [3]: 12.2 µM
- Activity (MCF7 [20]): Active
- inhibition [1]: 77%
- inhibition [21]: Active
- Activity (A549 [22]): Active
